Measured values: paper PMC5395206 (Journal of chemical information and modeling, 2016)

Key:
[1] = tested on: CB2 F197 replaced with valine; settings: cited from earlier work
[2] = target: CB2 (Homo sapiens, UniProt P34972); experiment: Radioligand competition binding assay, [3H]CP-55,940 displacement; settings: inhibition of [3H]CP-55,940 (3 nM) binding to CB2 membrane protein
How it was run: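 CB2 membrane protein (5 μg) incubated with [3H]CP-55,940 (3 nM final) and serial dilutions of test compound. Compound was diluted in binding buffer with 10% DMSO and 0.4% methylcellulose. Incubation was 1 h at 30 °C with gentle shaking, then GF/B filtration and scintillation counting. Run in duplicate, reported as mean ± SEM; Ki from nonlinear regression.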

[3] = tested on: human CB2 receptors; experiment: LANCE cAMP assay in CB2-transfected CHO cells; format: cell-based
How it was run: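 CHO cells stably transfected with wild-type human CB2, seeded at 2000 cells/well in RPMI-1640 with 1% dialyzed FBS, 25 mM HEPES and G-418, cultured overnight. Added cAMP antibody plus RO20-1724 (50 μM final) in DPBS/0.1% BSA, then test compound or forskolin (5 μM final). Incubated 45 min at RT, plus 1 h with detection reagent. TR-FRET read at ex 340/em 665 nm. ≥2 independent experiments in triplicate; EC50 from nonlinear regression.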

[4] = CHO cells expressing human CB2, forskolin-induced cAMP

Chain of CB2 (P34972 whole entry): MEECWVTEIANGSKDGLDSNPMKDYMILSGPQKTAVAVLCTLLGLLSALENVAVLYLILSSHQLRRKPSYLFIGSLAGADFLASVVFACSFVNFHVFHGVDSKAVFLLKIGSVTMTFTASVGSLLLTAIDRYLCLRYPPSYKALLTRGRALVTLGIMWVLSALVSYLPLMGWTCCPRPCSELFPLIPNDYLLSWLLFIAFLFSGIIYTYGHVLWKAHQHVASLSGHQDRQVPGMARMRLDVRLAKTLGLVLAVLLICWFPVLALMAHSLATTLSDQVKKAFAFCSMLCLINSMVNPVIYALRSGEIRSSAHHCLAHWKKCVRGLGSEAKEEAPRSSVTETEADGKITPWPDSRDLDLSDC

Row | SMILES | Ki [2] | other results
1 | CCCCC/C=C\C/C=C\C/C=C\C/C=C\CCCC(=O)NCCO [AEA] | – | Effect of replacement of F197 with valine on association [1]: no effect
2 | CCCCCCC(C)(C)c1ccc([C@@H]2C[C@H](O)CC[C@H]2CCCO)c(O)c1 [CP55940] | – | Effect of replacement of F197 with valine on association [1]: no effect
3 | CC1CN(CCOC(=O)Nc2ccc(Cl)cc2)CCN1C(C)(C)C (stereo not shown) [NSC93299] | 2240 nM | –
4 | Cc1ccc(OCc2c(COc3ccc(Cl)cc3)sc3ccc(Cl)cc23)cc1 [NSC162677] | 1550 nM | –
5 | Cc1ccc(S(=O)(=O)N(Cc2ccc(Cl)cc2)S(=O)(=O)c2ccc(C)cc2)cc1 [NSC273936] | 346 nM | –
6 | Cc1ccc(S(=O)(=O)N(CCc2ccc(Cl)cc2)S(=O)(=O)c2ccc(C)cc2)cc1 [NSC273939] | 192 nM | –
7 | Cc1ccc(S(=O)(=O)N(CCc2ccccc2)S(=O)(=O)c2ccc(C)cc2)cc1 [NSC273940] | 195 nM | –
8 | Cc1ccc(S(=O)(=O)NC(CC(=O)OCc2ccccc2)C(=O)OCc2ccccc2)cc1 (stereo not shown) [NSC296950] | 2360 nM | Functional activity in LANCE cAMP assay [3, 4]: inverse agonist
9 | CCN(CC)CCCNc1cccc2ccc(OC)nc12.I [NSC402300] | 398 nM | Functional activity in LANCE cAMP assay ([3]; at concentrations above 10 μM): inverse agonist; Functional activity in LANCE cAMP assay ([3]; at concentrations below 10 μM): neutral antagonist
10 | Cc1ccc(C)c(NC(=O)CCC(=O)C(C#N)c2nc3ccccc3s2)c1 (stereo not shown) [NSC618804] | 656 nM | –
11 | COC(=O)CCc1c(Cc2ccc[nH]2)[nH]c(C(=O)OCc2ccccc2)c1C [NSC669611] | 923 nM | Functional activity in LANCE cAMP assay [3, 4]: behaves similarly to NSC402300; Functional activity in LANCE cAMP assay ([3]; at concentrations below 10 μM): neutral antagonist
12 | COc1ccc(C(=O)c2nc3ccccc3n2CC(=O)c2ccc(Cl)cc2)cc1 [NSC745454] | 1550 nM | –
13 | Cc1c(C(=O)c2cccc3ccccc23)c2cccc3c2n1[C@H](CN1CCOCC1)CO3 [WIN55,212-2] | – | Decrease in binding affinity to CB2 on replacement of F197 with valine [1]: 14 fold
14 | CCCCCCC(C)(C)c1cc(O)c2c(c1)OC(C)(C)[C@@H]1CC=C(CO)C[C@@H]21 [hU-210] | – | Effect of replacement of F197 with valine on association [1]: no effect
